Tests used:
[1] = biological target: T1, Alpha-1D adrenergic receptor (Homo sapiens, UniProt P25100); test: Displacement of 7-methoxy-[3H]-prazosin from human alpha1D adrenergic receptor expressed in CHO-K1 cell membranes incubated for 60 mins by liquid scintillation counting analysis
T1 sequence (P25100 whole entry): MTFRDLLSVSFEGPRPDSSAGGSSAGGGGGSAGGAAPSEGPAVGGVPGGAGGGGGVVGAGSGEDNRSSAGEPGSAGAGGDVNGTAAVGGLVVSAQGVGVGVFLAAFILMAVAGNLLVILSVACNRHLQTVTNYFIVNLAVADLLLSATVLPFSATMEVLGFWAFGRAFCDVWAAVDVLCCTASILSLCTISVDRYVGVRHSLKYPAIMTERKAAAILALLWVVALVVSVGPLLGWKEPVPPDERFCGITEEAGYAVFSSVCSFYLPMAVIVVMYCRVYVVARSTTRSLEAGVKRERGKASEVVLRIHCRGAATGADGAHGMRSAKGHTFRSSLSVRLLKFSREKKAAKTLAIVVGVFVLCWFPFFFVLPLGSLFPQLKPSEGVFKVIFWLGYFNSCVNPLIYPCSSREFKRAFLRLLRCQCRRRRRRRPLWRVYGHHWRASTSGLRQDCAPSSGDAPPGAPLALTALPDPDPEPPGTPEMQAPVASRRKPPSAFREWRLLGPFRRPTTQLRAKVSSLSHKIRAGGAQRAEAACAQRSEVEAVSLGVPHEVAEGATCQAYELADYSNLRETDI
Summary of the method: (§1)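 CHO-K1 stable-line membranes (10 µg protein), 2.5 nmol/L ligand, Tris-HCl pH 7.5 with MgCl2, EDTA and 0.5% BSA, 12 compound concentrations, room temperature. Filtered and counted; nonspecific binding with 10 µmol/L phentolamine. IC50 by logistic regression, converted to Ki by Cheng-Prusoff with Kd 0.93 (α1A), 0.35 (α1B), 0.26 (α1D) nmol/L. Triplicate mean, 95% CI.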

[2] = Mean residence time in rat at 1 mg/kg, po administered via cassette dosing by LC/MS/MS analysis; format: ADME, organism-based; conditions: in vivo
Summary of the method: (§2)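 Fed rats dosed orally at 1 mg/kg as 0.5% methylcellulose suspension by cassette dosing; bioavailability also uses an iv arm of 0.1 mg/kg in DMA/1,3-butanediol (1:1). Plasma obtained from blood by centrifugation, deproteinized, and measured by LC/MS/MS. Values are averages of three rats.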

Urinary bladder = test: Inhibition of (R)-(-)-phenylephrine hydrochloride-induced contractions in Wistar rat bladder with outlet obstruction treated every 30 minutes post (R)-(-)-phenylephrine hydrochloride challenge; format: functional; conditions: for IC30: 0.5 h
Homo sapiens [3] = species: Homo sapiens; test: Selectivity ratio of Ki for human alpha1A adrenergic receptor to Ki for human alpha1D adrenergic receptor
Summary of the method: (§3)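 Membranes from CHO-K1 cells stably expressing human α1A, α1B or α1D receptors (10 µg protein) incubated 60 min at room temperature with 2.5 nmol/L 7-methoxy[3H]-prazosin and 12 compound concentrations in Tris-HCl pH 7.5 buffer with MgCl2, EDTA, 0.5% BSA. Bound counts taken after filtration; nonspecific binding defined with 10 µmol/L phentolamine.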

[4] = Cmax in rat at 1 mg/kg, po administered via cassette dosing by LC/MS/MS analysis; format: ADME, organism-based; parameters: dose 1 mg/kg, route oral; conditions: in vivo; summary of the method: as §2
Rattus norvegicus [5] = test: Inhibition of nonvoiding contractions during urinary storage phase in iv dosed Wistar rat with bladder outlet obstruction after 10 mins by cystometrogram; format: functional; conditions: for ED50: read-out: ID50 (the source's name)
[6] = Oral bioavailability in rat at 1 mg/kg administered via cassette dosing by LC/MS/MS analysis; format: ADME, organism-based; conditions: in vivo; summary of the method: as §2
hERG (KCNH2) = hERG (KCNH2) (Homo sapiens, UniProt Q12809); test: Inhibition of human ERG channel expressed in CHO cells assessed as peak tail current at 10 uM incubated for 5 mins by patch-clamp assay; format: cell-based; conditions: CHO cells expressing human ERG channel
Sequence of hERG (KCNH2) (Q12809 whole entry): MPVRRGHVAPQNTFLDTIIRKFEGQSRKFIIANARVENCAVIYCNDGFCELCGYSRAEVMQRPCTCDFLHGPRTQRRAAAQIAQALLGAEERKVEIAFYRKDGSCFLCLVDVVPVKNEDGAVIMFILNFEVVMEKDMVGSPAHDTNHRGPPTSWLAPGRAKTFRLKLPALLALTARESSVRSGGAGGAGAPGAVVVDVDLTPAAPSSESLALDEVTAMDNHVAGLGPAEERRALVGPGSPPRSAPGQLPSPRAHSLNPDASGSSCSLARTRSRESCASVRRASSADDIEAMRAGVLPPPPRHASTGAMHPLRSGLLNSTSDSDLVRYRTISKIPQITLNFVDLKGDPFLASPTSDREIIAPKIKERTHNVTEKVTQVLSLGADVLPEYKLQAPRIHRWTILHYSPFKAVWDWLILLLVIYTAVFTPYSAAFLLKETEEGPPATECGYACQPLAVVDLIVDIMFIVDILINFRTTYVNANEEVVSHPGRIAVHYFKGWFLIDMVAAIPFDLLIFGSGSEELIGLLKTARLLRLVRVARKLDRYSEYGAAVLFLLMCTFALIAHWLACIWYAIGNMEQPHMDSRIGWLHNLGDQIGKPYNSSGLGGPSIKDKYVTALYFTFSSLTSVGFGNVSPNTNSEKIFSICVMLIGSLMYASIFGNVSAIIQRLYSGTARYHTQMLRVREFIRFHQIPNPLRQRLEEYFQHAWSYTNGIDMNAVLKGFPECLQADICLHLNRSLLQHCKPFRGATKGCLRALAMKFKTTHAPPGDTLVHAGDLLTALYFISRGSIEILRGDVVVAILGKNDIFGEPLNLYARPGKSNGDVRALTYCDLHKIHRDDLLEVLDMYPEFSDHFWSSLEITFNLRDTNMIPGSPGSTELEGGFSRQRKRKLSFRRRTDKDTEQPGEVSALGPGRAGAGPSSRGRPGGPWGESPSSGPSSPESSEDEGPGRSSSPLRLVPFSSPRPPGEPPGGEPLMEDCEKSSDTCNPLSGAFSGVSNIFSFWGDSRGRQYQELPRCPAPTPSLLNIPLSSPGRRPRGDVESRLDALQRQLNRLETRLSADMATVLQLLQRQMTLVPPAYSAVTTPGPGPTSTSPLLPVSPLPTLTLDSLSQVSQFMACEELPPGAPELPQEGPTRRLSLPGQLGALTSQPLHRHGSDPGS
Summary of the method: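 CHO cells stably expressing hERG, grown at 32 °C, 5% CO2 in Ham's F-12 with 10% FBS and 500 µg/mL Geneticin. Population patch clamp with PBS (Ca/Mg) outside, KCl/MgCl2/EGTA/HEPES pH 7.3 inside, amphotericin B perforation. Holding −80 mV, step to 40 mV 2 s, then −50 mV 2 s. Peak tail current taken before and after 5 min compound exposure, inhibition = 100 − post/pre×100, n = 3 or 4.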

[7] = Total clearance in rat at 0.1 mg/kg, iv administered via cassette dosing by LC/MS/MS analysis; format: ADME, organism-based; conditions: in vivo
Summary of the method: (§4)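 Cassette dosing iv at 0.1 mg/kg in DMA/1,3-butanediol (1:1) to fed rats. Blood collected after dosing and centrifuged to plasma, which was deproteinized and centrifuged; supernatant concentrations measured by LC/MS/MS.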

Homo sapiens [8] = species: Homo sapiens; test: Selectivity ratio of Ki for human alpha1B adrenergic receptor to Ki for human alpha1D adrenergic receptor; summary of the method: as §3
Rattus norvegicus [9] = test: Reduction of urinary frequency in po dosed Sprague-Dawley rat with cyclophosphamide-induced cystitis assessed as increased voiding intervals administered at voiding intervals less <7.2 mins measured after 5 to 35 mins by cystometrogram; format: functional; conditions: Urine, read-out: MED
[10] = AUC in rat at 1 mg/kg, po administered via cassette dosing by LC/MS/MS analysis; format: ADME, organism-based; conditions: in vivo; summary of the method: as §2
[11] = Volume of distribution at steady state in rat at 0.1 mg/kg, iv administered via cassette dosing by LC/MS/MS analysis; format: ADME, organism-based; conditions: in vivo, read-out: Vdss; summary of the method: as §4
[12] = biological target: T2, Alpha-1A adrenergic receptor (Homo sapiens, UniProt P35348); test: Displacement of 7-methoxy-[3H]-prazosin from human alpha1A adrenergic receptor expressed in CHO-K1 cell membranes incubated for 60 mins by liquid scintillation counting analysis; summary of the method: as §1
T2 sequence (P35348 whole entry): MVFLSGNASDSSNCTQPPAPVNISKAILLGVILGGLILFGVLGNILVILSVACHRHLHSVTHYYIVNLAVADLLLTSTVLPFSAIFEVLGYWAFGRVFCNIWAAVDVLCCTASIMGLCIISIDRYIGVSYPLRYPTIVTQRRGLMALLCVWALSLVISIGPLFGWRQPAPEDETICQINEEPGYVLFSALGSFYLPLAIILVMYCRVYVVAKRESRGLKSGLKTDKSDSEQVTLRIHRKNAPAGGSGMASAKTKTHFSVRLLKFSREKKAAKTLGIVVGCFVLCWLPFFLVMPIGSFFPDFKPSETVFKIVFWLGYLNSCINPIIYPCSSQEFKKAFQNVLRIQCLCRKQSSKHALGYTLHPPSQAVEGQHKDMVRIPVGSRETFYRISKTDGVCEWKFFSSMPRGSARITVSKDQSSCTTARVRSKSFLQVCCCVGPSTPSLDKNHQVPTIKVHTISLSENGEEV

[13] = biological target: T3, 5-hydroxytryptamine receptor 1A (Homo sapiens, UniProt P08908); test: Inhibition of 5-HT 1A receptor (unknown origin)
T3 sequence (P08908 whole entry): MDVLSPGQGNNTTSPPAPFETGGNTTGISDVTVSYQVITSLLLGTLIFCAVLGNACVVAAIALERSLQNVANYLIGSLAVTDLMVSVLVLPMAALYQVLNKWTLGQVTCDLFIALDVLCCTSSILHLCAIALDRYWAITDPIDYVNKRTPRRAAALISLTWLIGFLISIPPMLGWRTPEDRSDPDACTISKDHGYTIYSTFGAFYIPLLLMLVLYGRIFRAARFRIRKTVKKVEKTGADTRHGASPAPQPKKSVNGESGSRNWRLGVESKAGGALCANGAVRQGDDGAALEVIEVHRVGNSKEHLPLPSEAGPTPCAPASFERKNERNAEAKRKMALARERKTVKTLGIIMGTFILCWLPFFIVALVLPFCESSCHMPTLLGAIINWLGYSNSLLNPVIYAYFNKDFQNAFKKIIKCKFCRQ

[14] = biological target: T4, Alpha-1B adrenergic receptor (Homo sapiens, UniProt P35368); test: Displacement of 7-methoxy-[3H]-prazosin from human alpha1B adrenergic receptor expressed in CHO-K1 cell membranes incubated for 60 mins by liquid scintillation counting analysis; summary of the method: as §1
T4 sequence (P35368 whole entry): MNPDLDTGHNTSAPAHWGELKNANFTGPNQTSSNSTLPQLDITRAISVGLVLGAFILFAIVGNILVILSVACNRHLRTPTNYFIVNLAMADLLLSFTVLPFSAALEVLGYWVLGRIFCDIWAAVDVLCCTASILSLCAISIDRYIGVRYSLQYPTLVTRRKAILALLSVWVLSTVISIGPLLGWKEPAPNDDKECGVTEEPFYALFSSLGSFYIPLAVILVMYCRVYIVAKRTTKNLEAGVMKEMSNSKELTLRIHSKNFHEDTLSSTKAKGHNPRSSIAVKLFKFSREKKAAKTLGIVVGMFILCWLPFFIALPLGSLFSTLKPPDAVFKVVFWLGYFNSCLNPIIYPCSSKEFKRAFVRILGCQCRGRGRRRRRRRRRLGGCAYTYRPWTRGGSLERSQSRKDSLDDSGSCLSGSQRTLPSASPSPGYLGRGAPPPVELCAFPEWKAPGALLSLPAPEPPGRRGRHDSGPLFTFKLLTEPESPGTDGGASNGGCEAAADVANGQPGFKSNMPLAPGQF

Structure (SMILES)	Ki [1] [nM]	inhibition at 5 min, 10 µM (hERG (KCNH2)) [%]	further results
N#Cc1cccc(Cn2cc(Cl)cc(C(N)=O)c2=N)c1	10		
C[C@H](c1cccc(C#N)c1)n1cc(Cl)cc(C(N)=O)c1=N [(R)-9s]	1.6	25	MRT [2]: 3.14 h; inhibition (Urinary bladder): Dose-dependent effect; IC30 (Urinary bladder): 15 nM; Ratio Ki (Homo sapiens [3]): > 1700; Cmax [4]: 142 ng/mL; inhibition (Rattus norvegicus [5]): Dose-dependent effect; ED50 (Rattus norvegicus [5]): 4.4 µg/kg; bioavailability [6]: 86%; clearance [7]: 39.2 mL/min/kg; Ratio Ki (Homo sapiens [8]): > 750; minimal effective dose (Rattus norvegicus [9]): 10 µg/kg; AUC [10]: 368 ng·h/mL; Vd [11]: 4.68 L/kg
N#Cc1ccc(Cn2cc(Cl)cc(C(N)=O)c2=N)cc1Cl	11	74	
CS(=O)(=O)c1cc(Cl)cc(Cn2cc(Cl)cc(C(N)=O)c2=N)c1	4.8	14	
Cc1cccc(Cn2cc(Cl)cc(C(N)=O)c2=N)c1	7.5		
N#Cc1ccc(Cl)cc1Cn1cc(Cl)cc(C(N)=O)c1=N	8.5	59	
CS(=O)(=O)c1ccc(Cn2cc(Cl)cc(C(N)=O)c2=N)cc1Cl	9.4	13	
N=c1c(C(N)=O)cc(Cl)cn1Cc1cccc(Cl)c1	2.6	47	
CC(c1cccc(Cl)c1)n1cc(Cl)cc(C(N)=O)c1=N (configuration not stated)	0.66	48	
CS(=O)(=O)c1cccc(Cn2cc(Cl)cc(C(N)=O)c2=N)c1	52		
N=c1c(C(N)=O)cc(Cl)cn1Cc1ccc(C(N)=O)c(Cl)c1	65	10	
N=c1c(C(N)=O)cc(Br)cn1Cc1ccccc1	160		
N=c1c(C(N)=O)cc(Cl)cn1-c1ccccc1	> 940		
N=c1c(C(N)=O)cccn1Cc1ccccc1	880		
N=c1c(C(N)=O)cc(Cl)cn1Cc1cccc(C(N)=O)c1	26		
CN(C)C(=O)c1cc(Cl)cn(Cc2ccccc2)c1=N	> 940		
N=c1c(C(N)=O)cc(Cl)cn1Cc1ccc(Cl)cc1	23		
N=c1c(C(N)=O)cc(Cl)cn1CCCc1ccccc1	54		

Structure (SMILES)	Ki [1] [nM]	inhibition at 5 min, 10 µM (hERG (KCNH2)) [%]	further results
N=c1c(C(N)=O)cc(Cl)cn1Cc1ccco1	160		
N=c1c(C(N)=O)cc(Cl)cn1Cc1ccccn1	420		
N#Cc1cc(Cl)cc(Cn2cc(Cl)cc(C(N)=O)c2=N)c1	0.86	71	
C[C@@H](c1cccc(C#N)c1)n1cc(Cl)cc(C(N)=O)c1=N [(S)-9s]	130	57	
N=c1c(C(N)=O)cc(Cl)cn1Cc1ccccc1	30		Ki [12]: > 2700 nM; IC50 [13]: > 1000 nM; Ki [14]: > 1200 nM
NC(=O)c1cc(Cl)cn(Cc2ccccc2)c1=O	> 940		
CC(c1cccc(C#N)c1)n1cc(Cl)cc(C(N)=O)c1=N (configuration not stated)	3.4	32	
CC(C)(C)Cn1cc(Cl)cc(C(N)=O)c1=N	820		
N=c1c(C(N)=O)cc(Cl)cn1Cc1ccccc1Cl	39		
N=c1c(C(N)=O)cc(Cl)cn1Cc1cc(Cl)cc(C(N)=O)c1	3.7	13	MRT [2]: 2.47 h; Ratio Ki (Homo sapiens [3]): > 730; Cmax [4]: 3.2 ng/mL; bioavailability [6]: 3%; clearance [7]: 47.2 mL/min/kg; Ratio Ki (Homo sapiens [8]): > 320; AUC [10]: 10.8 ng·h/mL; Vd [11]: 3.21 L/kg
N=c1c(C(N)=O)cc(Cl)cn1Cc1cccnc1	250		
CCNC(=O)c1cc(Cl)cn(Cc2ccccc2)c1=N	> 940		
CCOc1ccccc1OCCN[C@H](C)Cc1ccc(OC)c(S(N)(=O)=O)c1			Ratio Ki (Homo sapiens [3]): 0.7; Ratio Ki (Homo sapiens [8]): 11
COc1cccc(Cn2cc(Cl)cc(C(N)=O)c2=N)c1	8.7		
N=c1c(C(N)=O)cc(Cl)cn1CCc1ccccc1	16		
CC(c1cccc(S(C)(=O)=O)c1)n1cc(Cl)cc(C(N)=O)c1=N (configuration not stated)	15	19	
CS(=O)(=O)c1ccc(Cl)cc1Cn1cc(Cl)cc(C(N)=O)c1=N	1.1	16	MRT [2]: 4.53 h; inhibition (Urinary bladder): Dose-dependent effect; IC30 (Urinary bladder): 12 nM; Ratio Ki (Homo sapiens [3]): 200; Cmax [4]: 60.2 ng/mL; inhibition (Rattus norvegicus [5]): Dose-dependent effect; ED50 (Rattus norvegicus [5]): 1.3 µg/kg; bioavailability [6]: 84.5%; clearance [7]: 39.9 mL/min/kg; Ratio Ki (Homo sapiens [8]): 800; minimal effective dose (Rattus norvegicus [9]): 10 µg/kg; AUC [10]: 358 ng·h/mL; Vd [11]: 4.43 L/kg
